MrgX1 agonist = human MrgX1 receptor agonism, primary screen; B-score at 10 µM; actives 0.44% (n = 310,000); AID 588627; MrgX1-HEK293 cells, Fluo-4 calcium fluorescence, agonist mode; hits give high values;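 active means calcium response B-score plate-corrected fluorescence ratio at least 3 library SD, with starting fluorescence B-score inside 5 SD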
Target sequence (Q96LB2 whole entry, looked up): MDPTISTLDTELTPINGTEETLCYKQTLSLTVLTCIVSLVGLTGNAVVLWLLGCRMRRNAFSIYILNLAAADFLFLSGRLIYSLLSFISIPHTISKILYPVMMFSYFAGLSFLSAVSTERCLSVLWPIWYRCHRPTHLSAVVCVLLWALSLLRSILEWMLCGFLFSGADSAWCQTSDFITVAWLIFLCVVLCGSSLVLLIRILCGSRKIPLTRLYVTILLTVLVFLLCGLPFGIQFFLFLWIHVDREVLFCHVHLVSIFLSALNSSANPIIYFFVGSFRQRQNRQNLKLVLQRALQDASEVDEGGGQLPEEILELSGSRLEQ
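Test system: HEK293 cells stably expressing human MrgX1 receptor; Input: fifteen thousand cells per well; Dosing: compound delivered in addition one of three; Schedule: overnight seeding, then 1 h dark dye loading; Technique: Fluo-4 NW calcium fluorescence; Measure: B-scored fluorescence response ratio; Controls: positive and negative controls per plate.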
MrgX1 allo act = human MrgX1 positive allosteric modulation, primary screen; MrgX1-HEK293, Fluo-4 calcium flux, FDSS; hits give high values; AID 588675; actives 0.63% (n = 310,000); B-score at 10 µM; Q96LB2;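 active means plate-corrected calcium response at least 3 library SD above typical, normal starting fluorescence, not activating the receptor alone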;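 further: compound read alongside a low EC10 to EC30 dose of BAM8-22 agonist; peak minus trough fluorescence over baseline measured at the second addition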
RGS4 block = inhibitors of human RGS4 | actives 0.45% (n = 310,000) | P49798 | HEK293 M3R/RGS4 inducible, Fluo-4 calcium flux; hits give high values; triggered by carbachol at its EC20 | B-score at 10 µM;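 active means B-score, a plate-corrected calcium signal, over three deviations above library mean, with baseline fluorescence within five deviations of library mean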;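 further: RGS4 expression induced by doxycycline in cells with stable M3 receptor; B-score is computed from the integrated fluorescence ratio over baseline after carbachol; higher B-score means a larger calcium signal and so more RGS4 inhibition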
Target sequence (P49798 whole entry, looked up): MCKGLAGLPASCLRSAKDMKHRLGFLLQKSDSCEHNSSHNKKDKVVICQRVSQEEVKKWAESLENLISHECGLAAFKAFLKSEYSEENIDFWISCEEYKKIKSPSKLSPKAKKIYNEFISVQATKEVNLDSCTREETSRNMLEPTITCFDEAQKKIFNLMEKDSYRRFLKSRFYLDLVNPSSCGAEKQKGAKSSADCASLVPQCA
RGS4 act = potentiators or activators of RGS4 | actives 0.92% (n = 310,000) | AID 463111 | HEK293 M3R/inducible RGS4, carbachol calcium flux Fluo4; hits give low values | B-score at 10 µM;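 active means B-score of the integrated calcium signal more than 4 SD below the library mean, with starting fluorescence not abnormally high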;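 further: negative B-score means reduced calcium response which marks RGS4 activation or potentiation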
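test system = M3R-expressing HEK293 line, RGS4 induced by doxycycline | probe or stimulus = carbachol at ECmax as muscarinic agonist stimulus | timing = dye loading 30 min 37 °C, buffer rest 30 min RT | signal = calcium dye Fluo4 fluorescence | evaluation = B score from integrated fluorescence ratio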
MrgX1 antagonist = human MrgX1 receptor antagonism, primary screen. Q96LB2. MRGX1-HEK293 calcium flux, Fluo-4, BAM8-22 antagonism; hits give low values. B-score at 10 µM. actives 1.3% (n = 310,000);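 active means calcium-response B-score plate-corrected more than 3 library SD below zero, starting fluorescence within 5 deviations, no agonist response on first addition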;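 further: peak minus trough fluorescence over baseline after final BAM8-22 challenge near maximal dose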
RGS4 activ val = RGS4 activation, validation assay | HEK293 M3R/RGS4 inducible, carbachol calcium flux Fluo4 | shares compounds with RGS4 act | inhibition, % at 10 µM | actives 89% (n = 1,100);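 active means inhibition above 3 SD of the buffer control wells, cut at about 41% in these data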;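 further: signal is the integrated peak-minus-minimum Fluo4 fluorescence over baseline ratio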
RGS4 act ctr = counter-screen for RGS4 activators: effect in non-induced cells. HEK293 M3R non-induced RGS4, Fluo4 calcium flux; after carbachol challenge at its EC90. actives 82% (n = 1,100). inhibition, % at 10 µM. AID 602283. shares compounds with RGS4 act;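 active means inhibition exceeding 3 SD of buffer-only control wells, cut at about 26% in these data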;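 further: percent drop in integrated peak-minus-baseline over baseline Fluo4 ratio after carbachol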
RGS4 block valid = RGS4 inhibitor validation. shares compounds with RGS4 block. HEK293 M3R/RGS4, carbachol calcium Fluo-4 fluorescence; carbachol added at its EC20; 0 = buffer wells, 100 = carbachol control. calcium response, % at 10 µM. actives 65% (n = 1,700). AID 492999;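 active means duplicate-averaged calcium response above the buffer-only control mean plus 5 SD of those controls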;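 further: integrated fluorescence ratio F max minus min over baseline F0; higher response in RGS4-induced cells means RGS4 inhibition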
RGS4 uninduced = non-induced cell nonspecific activity of RGS4 inhibitors | shares compounds with RGS4 block | HEK293 M3R non-induced, carbachol calcium Fluo-4; submaximal (EC20) carbachol stimulus; buffer wells 0%, carbachol control wells 100% | activity (percent), % at 10 µM | actives 20% (n = 1,900) | AID 493000; call rule not given here;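 further: RGS4 induction absent so cells express M3R without RGS4; higher means more calcium signal and flags a non-specific hit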
RGS4 inh ctr2 = second RGS4 inhibitor counter-screen in uninduced cells lacking carbachol; calcium response (agonist-mode artifact), % at 10 µM; HEK293 M3R/RGS4 non-induced, Fluo-4 calcium, no carbachol; normalised: buffer wells 0%, carbachol wells 100%; shares compounds with RGS4 block; actives 22% (n = 1,900);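 active means duplicate-averaged calcium rise in uninduced cells above buffer wells' mean plus 5 SD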
MrgX1 ag confirm = reconfirmed activator of human MrgX1 receptor signaling | shares compounds with MrgX1 agonist | MrgX1-HEK293, Fluo-4 calcium fluorescence, FDSS | activation, % at 10 µM | actives 78% (n = 600) | AID 602412;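 active means calcium signal rise, corrected for plate position, at least 3 library SD high, with starting brightness within 5 such deviations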
HEK293 Ca flux = activity in parental HEK293 cells lacking MrgX1; shares compounds with MrgX1 antagonist; Fluo-4 calcium fluorescence, FDSS; fluorescence ratio F(max-min)/F0 at 10 µM; actives 2% (n = 4,000);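 active means duplicate-averaged calcium fluorescence ratio at least three times the standard deviation of buffer wells, a nonspecific response in parental cells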
HEK293 Ca counter = MrgX1 allosteric activator counter-screen hit in parental HEK293 cells; shares compounds with MrgX1 antagonist; parental HEK293 calcium flux, Fluo-4 fluorescence ratio; hits give high values; fluorescence ratio F(max-min)/F0 at 10 µM; actives 0.4% (n = 4,000);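 active means calcium fluorescence ratio, averaged over duplicates, at least 3 SD of the buffer-well ratio, meaning a nonspecific response in receptor-free cells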;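 further: untransfected parental HEK293 lacking MrgX1 used as counterscreen for MrgX1 allosteric activators; fluorescence change taken during the second addition on a kinetic imager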
HEK293 Ca cntr2 = counter-screen for MrgX1 activators: effect in parental HEK293 cells | fluorescence ratio F(max-min)/F0 at 10 µM | Fluo-4 calcium fluorescence (FDSS); hits give high values | shares compounds with MrgX1 antagonist | actives 8.7% (n = 4,000);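 active means calcium fluorescence ratio at least three times the spread of buffer wells, meaning a non-specific response in parental cells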
An asterisk follows results filed as active. Only some compounds are listed: those with a hit (about 3.5% of all), similar ones and a draw of the others.

How did O=C1NC(=O)C(=Cc2coc3ccc(O)cc3c2=O)C(=O)N1 do in these assays?
MrgX1 agonist: inactive; MrgX1 allo act: inactive; RGS4 block: 5.3*; RGS4 act: inactive; MrgX1 antagonist: inactive; RGS4 block valid: 8.5%*; RGS4 uninduced: inactive; RGS4 inh ctr2: inactive

How did CCCCn1c(=O)c(C(=O)Nc2ncccc2C)c(O)c2ccccc21 do in these assays?
MrgX1 agonist: 35.1*; MrgX1 allo act: inactive; RGS4 block: inactive; RGS4 act: -9.48*; MrgX1 antagonist: inactive; RGS4 activ val: 66.5*; RGS4 act ctr: 40.8*; MrgX1 ag confirm: inactive; HEK293 Ca flux: inactive; HEK293 Ca counter: inactive; HEK293 Ca cntr2: inactive

Results for Cc1ncc(CN2CCCC(C(=O)c3cccc(Cl)c3)C2)s1 (configuration not stated) ?
MrgX1 agonist: inactive; MrgX1 allo act: inactive; RGS4 block: inactive; RGS4 act: inactive; MrgX1 antagonist: inactive

Results for CN1CCN(c2ccc3c(c2)S(=O)(=O)c2ccccc2C3=O)CC1 ?
MrgX1 agonist: 28.2*; MrgX1 allo act: inactive; RGS4 block: inactive; RGS4 act: inactive; MrgX1 antagonist: inactive; MrgX1 ag confirm: inactive; HEK293 Ca flux: inactive; HEK293 Ca counter: inactive; HEK293 Ca cntr2: 50.8*

Results for Cc1ccc(N2C(=O)NC(=O)/C(=C\C=C\c3ccco3)C2=O)cc1 ?
MrgX1 agonist: inactive; MrgX1 allo act: inactive; RGS4 block: inactive; RGS4 act: inactive; MrgX1 antagonist: inactive; RGS4 uninduced: inactive; RGS4 inh ctr2: 11.5%*

What do the screens show for `CCNC(=O)[C@H]1O[C@@H](n2cnc3c(N)ncnc32)[C@H](O)[C@@H]1O`?
MrgX1 agonist: inactive; MrgX1 allo act: inactive; RGS4 block: 9.75*; RGS4 act: inactive; MrgX1 antagonist: inactive; RGS4 block valid: 34.5%*; RGS4 uninduced: inactive; RGS4 inh ctr2: inactive

What do the screens show for `CC1CN(c2ccc([N+](=O)[O-])c3cccnc23)CC(C)N1` (configuration not stated)?
MrgX1 agonist: inactive; MrgX1 allo act: inactive; RGS4 block: 5.83*; RGS4 act: inactive; MrgX1 antagonist: inactive; RGS4 block valid: inactive; RGS4 uninduced: inactive; RGS4 inh ctr2: inactive

Results for Cc1noc(C)c1CC(=O)N1CCCC(N2CCN(c3ccccc3F)CC2)C1 (configuration not stated) ?
MrgX1 agonist: inactive; MrgX1 allo act: inactive; RGS4 block: inactive; RGS4 act: inactive; MrgX1 antagonist: inactive
